# Bioassay records as filed in PubChem.
# This is a sample that favours compounds with a hit; in the whole collection about 1.7% have one here.
# PGC1a acetyl inh: inhibitors of PGC1a acetylation signal, primary screen, cell-based, U2OS, AlphaScreen, inhibitor mode | inhibition, % at 15.6 µM | AlphaScreen anti-acetyl-lysine; with virally co-expressed GCN5 acetyltransferase | AID 651687, 2012 | 0.17% of 350,000 active;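 active = every replicate shows inhibition of at least 40%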;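 note: 0% = neutral control wells and 100% = positive control wells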
# CAL PDZ FP-1: untagged CAL PDZ binding inhibitors, primary screen, biochemical, fluorescence polarization, HTS; Golgi-associated PDZ and coiled-coil motif-containing protein (Homo sapiens), Q9HD26; purified CAL PDZ, TMR-peptide fluorescence polarization, 1 h; inhibition, % at 24.9 µM; 0.92% of 300,000 active; AID 602252, 2012;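 active = mean inhibition of at least 30% with at least half of replicates also reaching 30%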;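 note: 0% = DMSO neutral control and 100% = excess unlabeled competitor peptide PRC23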
# ARNT TACC3 PPI: disruptors of ARNT/TACC3 protein interaction, primary screen, biochemical, AlphaScreen, single concentration; AlphaScreen His-ARNT PAS-B/GST-TACC3 binding, luminescence; TACC3 fragment carries E629A point mutation; inhibition, % at 9.99 µM; AID 623870, 2012; Transforming acidic coiled-coil-containing protein 3 (Homo sapiens), Q9Y6A5; 0.66% of 390,000 active;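 active = mean inhibition of replicates at least 50% and at least half of replicates each reaching 50%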;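 note: 0% = complete ARNT plus TACC3 wells and 100% = ARNT alone without TACC3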
# CAL PDZ FP-2: CAL PDZ peptide-binding inhibitors, primary screen, biochemical, fluorescence polarization, Cer-tagged CAL PDZ, HTS; purified CAL PDZ, TMR-peptide fluorescence polarization, 1 h; inhibition, % at 20 µM; 0.02% of 330,000 active; AID 504414, 2011;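 active = highest replicate inhibition of at least 40%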;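 note: plate controls were DMSO neutral control wells for no effect and unlabeled competitor peptide control wells for full effect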
#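 Read-out basis: mP drop reported as inhibition | Assay system: Tagged CAL PDZ protein CerCALP, purified | Benchmarks: Unlabelled peptide for full inhibition, DMSO wells as neutral | Schedule: 1 h incubation at room temperature before polarization reading | Buffer or medium: Sodium phosphate/NaCl buffer pH 7.4 with TCEP, IgG, Thesit | Doses: Single point, 20 µM | Measured by: Fluorescence polarization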
# CFTR F508del cor: F508del CFTR correction, initial screen, CFBE line, single point; activity (quench increase), % at 7.58 µM; AID 720511, 2013; 0.36% of 350,000 active; CFBE cells, YFP halide quenching; stimulated with forskolin plus potentiator P3; % fluorescence drop versus neutral controls;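 active = mean added fluorescence quench of at least 8% versus neutral control, with both replicates also reaching 8%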;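 note: cells transiently co-express mutant CFTR-F508del with the halide-sensitive YFP; corrector assay measuring rescue of mutant channel to the surface after 24 h compound exposure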
# miR-122 sensor: miR-122 Renilla sensor signal increase in Huh7, primary screen, miR-122 inhibitor project, cell-based, single point, plate reader; activation (reporter increase), % at 12.5 µM; 0.3% of 340,000 active; AID 602342, 2012; Huh7 miR-122 Renilla luciferase sensor, 48 h; neutral wells = 0, positive control = 100;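 active = mean replicate activation score at least 90 and every replicate individually at or above 90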;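 note: higher luciferase means less miR-122 activity so hits act as miR-122 inhibitors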
# Active calls of the source: *; / = not tested or not shown; + = active, no number; [ ] = dose if it differs, or a comment.
SMILES,PGC1a acetyl inh,CAL PDZ FP-1,ARNT TACC3 PPI,CAL PDZ FP-2,CFTR F508del cor,miR-122 sensor
COc1ccc(NS(=O)(=O)c2cc3c(cc2C)N(C)CCO3)cc1,-12,-2,2,0,0,95*
Cc1cc(=O)c(C(=O)O)nn1-c1cccc(C(F)(F)F)c1,/,73*,-23,0,3,/
O=C(C[C@H]1CC[C@@H]2NC[C@H](O)COC[C@H]2O1)Nc1nccs1,0,/,-8,/,1,-6[16.7 µM]
NNC(=O)c1ccc(S(=O)(=O)N2CCc3ccccc32)cc1,12,-3,1,-1,-1,0
CN1C(=O)c2cc(NC(=O)C3CCCC3)ccc2OC[C@H]2O[C@H](CC(=O)NCC(F)(F)F)CC[C@@H]21,4,/,-3,/,-2,-25[16.7 µM]
Cc1cc2c(N=O)c(NO)ccc2[nH]1,-74,-2,80*,/,/,37
COC(=O)[C@H]1[C@H](CO)[C@H]2Cn3c(ccc(-c4ccccc4F)c3=O)[C@H]2N1CC1CCOCC1,-10,/,0,/,0,4[16.7 µM]
CCC(=O)Nc1ccc2c(c1)C(=O)N(C)C[C@H](OC)[C@H](C)CN(CC1CCOCC1)[C@@H](C)CO2,1,/,2,/,-1,22[16.7 µM]
O=[N+]([O-])c1ccc(Sc2n[nH]c(-c3ccc(Cl)cc3Cl)n2)nc1,0,43*,3,/,/,1
CC(C)(C)NC(=O)c1cccc2c1-c1ccccc1C2=O,/,4,-6,-2,10*,/
COc1cccc(-c2ccc([C@H]3[C@@H](CO)N(C(C)=O)C34CN(C(C)=O)C4)cc2)c1,-2,/,/,/,-1,/
Cc1ccc(S(=O)(=O)CCc2nnc(N)s2)cc1C,8,2,-18,-1,/,-3
COc1ccc(-c2nnc(NC(=O)C3=COCCO3)o2)cc1,/,-2,46*,-3,/,-6
Cc1ccc(-c2ccc(C3[C@@H]4CN(Cc5cccc(F)c5)C[C@H]3N4)cc2)cc1 (stereo partly specified),-7,/,/,/,-1,/
COc1ccc(OC)c(-c2nnc3n2N=C(c2ccc(OC)c(OC4CCCC4)c2)CS3)c1,/,6,/,-1,4,/
C[C@@H]1CN([C@H](C)CO)C(=O)c2cccc(NC(=O)Nc3ccccc3)c2O[C@H]1CN(C)Cc1ccc(C(F)(F)F)cc1,/,/,-21,/,4,107*[16.7 µM]
Cc1ccc(Nc2nc(NCC3CCCO3)nc(N)c2[N+](=O)[O-])cc1C (stereo unspecified),0,31*,0,0,-2,-3
COc1ccccc1-c1cnc2c(c1)C(=O)N([C@@H](C)CO)C[C@H](C)[C@@H](CN(C)CC1CCOCC1)O2,5,/,/,/,-1,-11[16.7 µM]
COC(=O)CN(C(=O)CSc1nnc(-c2cccc(OC)c2)o1)c1ccc(OC)cc1,4,-3,/,0,/,-4
Cc1noc(C)c1NC(=O)Nc1ccc2c(c1)CC(=O)N([C@@H](C)CO)C[C@@H](C)[C@@H](CN(C)S(=O)(=O)c1c(C)noc1C)O2,4,/,-3,/,-3,5[16.7 µM]
CC(=O)Nc1cc(OC(C)=O)c2nonc2c1OC(C)=O,44*,-3,17,-1,/,/
Cc1nc(SCC(=O)O)c(C#N)c2c1CCCC2,2,76*,0,-4,0,-12
Cc1csc(SCC(=O)Nc2ccc3[nH]c(=O)[nH]c3c2)n1,-19,106*,-1,0,-4,-3
O=C(CCN1CCCCC1)NCC[C@@H]1CC[C@@H](NC(=O)Nc2ccc(Cl)cc2)[C@H](CO)O1,2,/,2,/,-1,/
CNC[C@@H]1Oc2cc(-c3ccc(OC)cc3)ccc2S(=O)(=O)N([C@@H](C)CO)C[C@H]1C,-20,/,/,/,2,10[16.7 µM]
SMILES,PGC1a acetyl inh,CAL PDZ FP-1,ARNT TACC3 PPI,CAL PDZ FP-2,CFTR F508del cor,miR-122 sensor
CO[C@@H]1CN(C)C(=O)c2cc(NC(=O)NC(C)C)ccc2OC[C@@H](C)N(S(C)(=O)=O)C[C@@H]1C,7,/,/,/,0,/
CCCNC(=O)N(C)C[C@@H]1Oc2ncc(C#C[C@@H](C)O)cc2C(=O)N([C@@H](C)CO)C[C@H]1C,10,/,-1,/,1,-2[16.7 µM]
Cc1c(NS(=O)(=O)c2ccc(Br)s2)c(=O)n(-c2ccccc2)n1C,-1,-5,3,0,/,-3
CN(c1ccccc1)S(=O)(=O)c1cccc(C(=O)NCCc2c[nH]c3ccccc23)c1,-5,59*,1,9,-1,-7
Cc1cc(NC(=O)CSc2nc3c(sc4ccccc43)c(=O)n2CCc2ccccc2)n[nH]1,2,-3,/,-4,/,21
COC(=O)c1sccc1NC(=S)Nc1ccc(F)cc1,/,/,-4,-1,/,147*
CC(=O)c1cccc(S(=O)(=O)NCC(C)(C)N2CCOCC2)c1,0,0,0,0,1,-7
O=C(CCCSc1ccccc1)Nc1nc(-c2ccccn2)cs1,-10,-2,35,-1,/,7
CCOc1cc(C(c2c(C)[nH][nH]c2=O)c2c(C)[nH][nH]c2=O)cc([N+](=O)[O-])c1O,-2,-4,+,/,1,/
CC(NC(=S)NC(=O)c1ccccc1Br)c1ccccc1 (stereo unspecified),-9,77*,-3,/,-2,7
O=C(CN1CCN(c2ccccc2F)CC1)NC(=O)NCc1ccco1,/,44*,-1,0,-2,/
O=c1c(O)c(-c2cccs2)oc2ccc(Cl)cc12,-2,/,-4,-1,53*,-3
O=C(NCCCn1ccnc1)c1cccc(S(=O)(=O)Nc2ccc(F)cc2)c1,/,-1,1,-2,0,142*
CC(C)NC(=O)N(C)C[C@H]1Oc2ccc(NC(=O)NC3CCCCC3)cc2C(=O)N([C@@H](C)CO)C[C@H]1C,12,/,-1,/,-3,-2[16.7 µM]
Cc1cc(/C([O-])=C(/C(=S)Nc2ccccc2)[n+]2ccccc2)c(C)n1-c1ccccc1,-4,-9,21,-1,/,12
CN1c2ccc(C#Cc3cccnc3)cc2[C@H]2[C@H](CCN2C(=O)C2CCOCC2)[C@@H]1CO,-11,/,-1,/,2,3[16.7 µM]
COc1cccc(/C=N/Nc2ncnc(Cl)c2N)c1O,/,-1,59*,2,23*,/
